Source: ChEMBL document CHEMBL2169794, “Induction of apoptosis by 3-amino-6-(3-aminopropyl)-5,6-dihydro-5,11-dioxo-11H-indeno[1,2-c]isoquinoline via modulation of MAPKs (p38 and c-Jun N-terminal kinase) and c-Myc in HL-60 human leukemia cells” (J Nat Prod, 2012)
Calls of active or inactive are those of the source. The rule behind the calls is not given here.

Legend:
[1] = target: MAP kinase p38 (Homo sapiens) (UniProt O15264+Q15759+Q16539+P53778); test: Induction of p38 MAPK phosphorylation in human HL60 cells at 1 uM incubated for 1 to 24 hrs by Western blot method; format: cell-based; settings: HL-60
Summary of the method: (§1)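 HL-60 cells exposed to 1 µM test agent for the indicated times, then lysed. 15 µg protein run on 12% SDS-PAGE, blotted to PVDF, probed overnight at 4 °C with antibodies to phospho- or total ERK1/2, p38 (Thr180/Tyr182), SAPK/JNK (Thr183/Tyr185) or c-Myc. HRP secondary, chemiluminescent read-out.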

[2] = system: HL-60; test: Induction of apoptosis assessed as increase in caspase 9 enzyme activity in human HL60 cells at 1 uM incubated for 24 to 72 hrs by luminometry relative to untreated control; format: functional
Summary of the method: (§2)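 HL-60 cells treated with serial dilutions in 96-well plates for 24, 48 and 72 h. Luminogenic caspase-3/7, caspase-8 or caspase-9 substrate reagent added for 3 h at room temperature, then luminescence read. Results are expressed as fold over DMSO vehicle control.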

[3] = system: HL-60; test: Cell cycle arrest in human HL60 cells assessed as accumulation at subG0/G1 phase at 0.5 uM by NIM-DAPI staining based flow cytometry (reference value: 2.8 +/- 0.8%); format: functional
[4] = system: HL-60; test: Induction of apoptosis in human HL60 cells assessed as late apoptotic cells level at 2 uM incubated for 24 hrs by annexinV/7-AAD double staining based flow cytometry (reference value: 0.43%); format: functional
[5] = system: HL-60; test: Cell cycle arrest in human HL60 cells assessed as accumulation at G2/M phase at 0.25 uM by NIM-DAPI staining based flow cytometry (reference value: 13.2 +/- 2.8%); format: functional
[6] = system: HL-60; test: Induction of PARP cleavage in human HL60 cells 1 uM incubated for 24 hrs by Western blot method; format: functional, cell-based
Summary of the method: (§3)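 HL-60 cells exposed for 24 h to the stated concentrations and lysed; protein measured by Bradford. Lysate (15 µg) run on 12% SDS-PAGE and transferred to PVDF. Blocked in 5% milk/TBST for 1 h, primary antibody overnight at 4 °C, HRP secondary for 2 h at room temperature, chemiluminescent detection.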

[7] = system: HL-60; test: Induction of PARP cleavage in human HL60 cells 2 uM incubated for 24 hrs by Western blot method; format: functional, cell-based; summary of the method: as §3
[8] = system: HL-60; test: Cell cycle arrest in human HL60 cells assessed as accumulation at G2/M phase at 0.5 uM by NIM-DAPI staining based flow cytometry (reference value: 13.2 +/- 2.8%); format: functional
[9] = system: HL-60; test: Effect on total p38MAPK protein expression in human HL60 cells at 1 uM incubated for 1 to 24 hrs by Western blot method; format: functional, cell-based; summary of the method: as §1
[10] = system: HL-60; test: Induction of apoptosis in human HL60 cells assessed as early apoptotic cells level at 2 uM incubated for 24 hrs by annexinV/7-AAD double staining based flow cytometry (reference value: 3.68%); format: functional
[11] = system: HL-60; test: Cell cycle arrest in human HL60 cells assessed as accumulation at subG0/G1 phase at 0.125 uM by NIM-DAPI staining based flow cytometry (reference value: 2.8 +/- 0.8%); format: functional
[12] = system: HL-60; test: Induction of cleaved caspase 3 expression in human HL60 cells at 0.25 to 2 uM incubated for 24 hrs by Western blotting method; format: functional, cell-based; summary of the method: as §3
[13] = system: HL-60; test: Antiproliferative activity against human HL60 cells after 24 hrs by MTT assay; format: functional, cell-based; settings: HL-60, 24 h
Summary of the method: (§4)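 HL-60 cells seeded at 2×10^4 per well, treated after 24 h with serial dilutions (0.0625-1 µM) for 24, 48, 72 or 96 h; DMSO 0.1% vehicle control. MTT added (final 500 µg/mL) for 4 h, formazan dissolved in DMSO, OD at 540 nm. Inhibition calculated relative to vehicle control after subtracting time-zero reading; IC50 by curve fitting; n = 6 per group.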

[14] = system: HL-60; test: Induction of apoptosis in human HL60 cells assessed as late apoptotic cells level at 1 uM incubated for 24 hrs by annexinV/7-AAD double staining based flow cytometry (reference value: 0.43%); format: functional
[15] = system: HL-60; test: Induction of apoptosis in human HL60 cells assessed as early apoptotic cells level at 1 uM incubated for 24 hrs by annexinV/7-AAD double staining based flow cytometry (reference value: 3.68%); format: functional
[16] = system: HL-60; test: Antiproliferative activity against human HL60 cells after 72 hrs by MTT assay; format: functional, cell-based; settings: HL-60, 72 h; summary of the method: as §4
[17] = system: HL-60; test: Antiproliferative activity against human HL60 cells after 96 hrs by MTT assay; format: functional, cell-based; settings: HL-60, 96 h; summary of the method: as §4
[18] = system: HL-60; test: Cell cycle arrest in human HL60 cells assessed as accumulation at G2/M phase at 0.0625 uM by NIM-DAPI staining based flow cytometry (reference value: 13.2 +/- 2.8%); format: functional
[19] = system: HL-60; test: Induction of apoptosis in human HL60 cells assessed as necrotic cells level at 1 uM incubated for 24 hrs by annexinV/7-AAD double staining based flow cytometry (reference value: 3.45%); format: functional
[20] = system: HL-60; test: Reduction in mitochondrial transmembrane electric potential in human HL60 cells 1 uM incubated for 96 hrs by DiOC6(3) dye staining based flow cytometry; format: functional, cell-based
Summary of the method: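 HL-60 cells given DMSO vehicle or 1 µM test agent for 96 h, then loaded with 100 nM DiOC6(3) for 30 min at 37 °C. After washing and resuspension in PBS, the cells were read at once by flow cytometry in FL-1.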

[21] = system: HL-60; test: Cell cycle arrest in human HL60 cells assessed as accumulation at subG0/G1 phase at 0.25 uM by NIM-DAPI staining based flow cytometry (reference value: 2.8 +/- 0.8%); format: functional
[22] = system: HL-60; test: Effect on total ERK1/2 protein expression in human HL60 cells at 1 uM incubated for 1 to 24 hrs by Western blot method; format: functional, cell-based; summary of the method: as §1
[23] = system: HL-60; test: Induction of cleaved caspase 7 expression in human HL60 cells at 0.25 to 2 uM incubated for 24 hrs by Western blotting method; format: functional, cell-based; summary of the method: as §3
[24] = system: HL-60; test: Induction of apoptosis in human HL60 cells assessed as viable cells level at 2 uM incubated for 24 hrs by annexinV/7-AAD double staining based flow cytometry (reference value: 92.44%); format: functional
[25] = system: HL-60; test: Cell cycle arrest in human HL60 cells assessed as accumulation at subG0/G1 phase at 0.0625 uM by NIM-DAPI staining based flow cytometry (reference value: 2.8 +/- 0.8%); format: functional
[26] = system: HL-60; test: Induction of apoptosis in human HL60 cells assessed as necrotic cells level at 2 uM incubated for 24 hrs by annexinV/7-AAD double staining based flow cytometry (reference value: 3.45%); format: functional
[27] = system: HL-60; test: Induction of apoptosis in human HL60 cells assessed as viable cells level at 1 uM incubated for 24 hrs by annexinV/7-AAD double staining based flow cytometry (reference value: 92.44%); format: functional
[28] = system: HL-60; test: Down regulation of c-Myc protein expression in human HL60 cells at 1 uM after 2 hrs by Western blot method; format: functional, cell-based; summary of the method: as §1
[29] = system: HL-60; test: Induction of apoptosis assessed as increase in caspase 3/7 enzyme activity in human HL60 cells at 1 uM incubated for 24 to 72 hrs by luminometry relative to untreated control; format: functional; summary of the method: as §2
[30] = system: HL-60; test: Effect on total SAPK/JNK protein expression in human HL60 cells at 1 uM incubated for 1 to 24 hrs by Western blot method; format: functional, cell-based; summary of the method: as §1
[31] = system: HL-60; test: Cell cycle arrest in human HL60 cells assessed as accumulation at G2/M phase at 0.125 uM by NIM-DAPI staining based flow cytometry (reference value: 13.2 +/- 2.8%); format: functional
[32] = system: HL-60; test: Cell cycle arrest in human HL60 cells assessed as accumulation at subG0/G1 phase at 1 uM by NIM-DAPI staining based flow cytometry (reference value: 2.8 +/- 0.8%); format: functional
[33] = target: c-Jun N-terminal kinase, JNK (Homo sapiens) (UniProt P45983+P53779+P45984); test: Induction of JNK phosphorylation in human HL60 cells at 1 uM incubated for 1 to 24 hrs by Western blot method; format: cell-based; settings: HL-60; summary of the method: as §1
[34] = system: HL-60; test: Antiproliferative activity against human HL60 cells after 48 hrs by MTT assay; format: functional, cell-based; settings: HL-60, 48 h; summary of the method: as §4
[35] = system: HL-60; test: Induction of apoptosis assessed as increase in caspase 8 enzyme activity in human HL60 cells at 1 uM incubated for 24 to 72 hrs by luminometry relative to untreated control; format: functional, cell-based; summary of the method: as §2

Cl.Cl.NCCCn1c2c(c3ccc(N)cc3c1=O)C(=O)c1ccccc1-2
Activity [1]: Active | fold change (FC) [2]: 7.8 | Activity [3]: 11.1% | Activity [4]: 6.27% | Activity [5]: 45% | Activity [6]: Active | Activity [7]: Active | Activity [8]: 27.6% | Activity [9]: inactive | Activity [10]: 51.56% | Activity [11]: 6% | Activity [12]: Active | IC50 [13]: 800 nM | Activity [14]: 5.21% | Activity [15]: 34.18% | IC50 [16]: 150 nM | IC50 [17]: 86 nM | Activity [18]: 22% | Activity [19]: 2.99% | Activity [20]: Active | Activity [21]: 6.1% | Activity [22]: inactive | Activity [23]: Active | Activity [24]: 37.6% | Activity [25]: 4.6% | Activity [26]: 4.57% | Activity [27]: 57.62% | Activity [28]: Active | fold change (FC) [29]: 12.6 | Activity [30]: inactive | Activity [31]: 39.6% | Activity [32]: 26.5% | Activity [33]: Active | IC50 [34]: 350 nM | Activity [35]: inactive
